From ChEMBL document CHEMBL3352173, “Optimization of pyrrolamide topoisomerase II inhibitors toward identification of an antibacterial clinical candidate (AZD5099)” (J Med Chem, 2014) come the findings set out here.

In brackets after ≈: the same amount, converted by molar mass. Some results are limits rather than exact numbers.

The subject of one series is Haemophilus influenzae. Description: Antimicrobial activity against Haemophilus influenzae by broth microdilution/CLSI method. The note with it: Haemophilus influenzae; read-out: MIC. It is filed as functional. A general note: In broth dilution the organism is exposed to a series of concentrations in liquid medium.
For the next series, the target named is DNA gyrase subunit B (Staphylococcus aureus, UniProt P0A0K8). As to the kind of experiment: Inhibition of ATPase activity of Staphylococcus aureus GyrB. A digest of the protocol:
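IC50 was determined against S. aureus GyrB in the routine screening assay. The enzyme concentration limits resolution below 10 nM.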

Another series has as its system Streptococcus pneumoniae. Description: Antibacterial activity against Streptococcus pneumoniae by broth microdilution/CLSI method. It is filed as functional. The note with it: Streptococcus pneumoniae; read-out: MIC.
The next series relates to Streptococcus pyogenes. As to the kind of experiment: Antimicrobial activity against Streptococcus pyogenes by broth microdilution/CLSI method. It is filed as functional.
Series [1] relates to Staphylococcus aureus. Description: Antimicrobial activity against methicillin-sensitive Staphylococcus aureus by broth microdilution/CLSI method. It is filed as functional. The note with it: Staphylococcus aureus; read-out: MIC.
The subject of series [2] is Staphylococcus aureus. As to the kind of experiment: Antimicrobial activity against methicillin, quinolone-resistant Staphylococcus aureus by broth microdilution/CLSI method. It is filed as functional. The note with it: Staphylococcus aureus; read-out: MIC.
A further series concerns Moraxella catarrhalis. Description: Antimicrobial activity against Moraxella catarrhalis by broth microdilution/CLSI method. The note with it: Moraxella catarrhalis; read-out: MIC. In kind it is functional.
The test system of series [3] is Escherichia coli. As to the kind of experiment: Antimicrobial activity against wild-type Escherichia coli Eco523 by broth microdilution/CLSI method. It is filed as functional. The note with it: Escherichia coli, Eco523; read-out: MIC.
The test system of series [4] is Escherichia coli. As to the kind of experiment: Antimicrobial activity against Escherichia coli tolC- by broth microdilution/CLSI method. It is filed as functional. The note with it: Escherichia coli; read-out: MIC.
A short description of series [5]: Octanol-phosphate buffer distribution coefficient, log D of the compound at pH 7.4 by shake flask method. In kind it is physicochemical.
Series [6] can be described thus: Percentage unbound in human plasma. It is filed as ADME, cell-free.
A short description of series [7]: Solubility of the compound. It is filed as physicochemical.
Series [8] is described as follows: Ratio of MIC for methicillin, quinolone-resistant Staphylococcus aureus to fraction unbound in human plasma. It is filed as ADME.
Series [9] is described as follows: Clearance in rat at 10 mg/kg, iv. In kind it is ADME, organism-based. On the set-up: dose 10 mg/kg, route intravenous. The note with it: in vivo.

DNA gyrase subunit B, sequence (P0A0K8 whole entry): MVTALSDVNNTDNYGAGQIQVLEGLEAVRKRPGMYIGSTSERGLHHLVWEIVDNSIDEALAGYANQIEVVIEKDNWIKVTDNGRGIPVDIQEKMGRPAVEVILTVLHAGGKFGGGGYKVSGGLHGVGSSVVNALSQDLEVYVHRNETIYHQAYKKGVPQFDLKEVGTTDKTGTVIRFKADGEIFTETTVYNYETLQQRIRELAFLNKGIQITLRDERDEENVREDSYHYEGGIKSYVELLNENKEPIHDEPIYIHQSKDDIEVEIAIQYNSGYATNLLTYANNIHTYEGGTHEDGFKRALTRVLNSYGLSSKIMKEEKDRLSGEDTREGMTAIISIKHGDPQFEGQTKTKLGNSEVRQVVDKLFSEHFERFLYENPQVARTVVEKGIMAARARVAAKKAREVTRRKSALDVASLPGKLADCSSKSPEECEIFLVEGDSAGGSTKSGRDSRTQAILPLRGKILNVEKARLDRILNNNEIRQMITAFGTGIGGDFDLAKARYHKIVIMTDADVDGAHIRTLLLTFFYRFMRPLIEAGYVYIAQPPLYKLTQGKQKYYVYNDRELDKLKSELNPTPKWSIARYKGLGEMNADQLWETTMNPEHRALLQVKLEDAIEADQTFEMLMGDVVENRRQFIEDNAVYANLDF

As usually defined, the IC50 is the concentration that gives 50% inhibition. The term logD denotes the decadic logarithm of the distribution of all forms, ionised or not, between an organic phase and buffer at a given pH. As a reminder, the fraction unbound is the share of the substance not bound to proteins or other matrix. Read a low fraction unbound as extensive binding. What is called solubility is how much of the substance goes into solution per volume. A low value points to a poorly soluble substance. One may read the clearance as the volume of plasma or blood freed of the substance per unit of time. A high value points to efficient removal. For the compound `CO[C@H]1CN(c2nc(-c3ccncn3)c(C(=O)O)s2)CC[C@H]1NC(=O)c1[nH]c(C)c(Cl)c1Cl`, the MIC is 0.12 µg/mL (≈ 0.235 µM) in the series with Haemophilus influenzae; under 0.06 µg/mL in the series with Streptococcus pneumoniae; under 0.06 µg/mL in the series on Streptococcus pyogenes; under 0.06 µg/mL in the series with Staphylococcus aureus [1]; 0.031 µg/mL (≈ 0.0606 µM) with Staphylococcus aureus [2]; under 0.06 µg/mL in the series with Moraxella catarrhalis. Also, the results for the MIC with Escherichia coli [3] and with Escherichia coli [4] were 16 µg/mL (≈ 31.3 µM) and 0.5 µg/mL (≈ 0.978 µM), respectively. This compound registered an IC50 against DNA gyrase subunit B of under 10 nM. Further, the logD in series [5] was determined as 1.7. Also, the fraction unbound in [6] was 0.042. This compound also returned a solubility in series [7] of 350 µM (≈ 179 µg/mL). Moreover, in series [8], the Ratio is 0.74. In addition, in series [9], the clearance amounted to 3.8 mL/min/kg.
As for `CNC(=O)c1nc(N2CC[C@@H](NC(=O)c3[nH]c(C)c(Cl)c3Cl)[C@@H](OC)C2)sc1C(=O)O`, the MIC with Haemophilus influenzae was 0.14 µg/mL (≈ 0.285 µM); in the series with Streptococcus pneumoniae it was 0.016 µg/mL (≈ 0.0326 µM); in the series on Streptococcus pyogenes, 0.013 µg/mL (≈ 0.0265 µM); in the series with Staphylococcus aureus [1], 0.063 µg/mL (≈ 0.128 µM); in the series on Staphylococcus aureus [2], 0.063 µg/mL (≈ 0.128 µM); with Moraxella catarrhalis it was 0.011 µg/mL (≈ 0.0224 µM). In addition, the MIC with Escherichia coli [3] was found to be 18 µg/mL (≈ 36.7 µM); with Escherichia coli [4], 0.3 µg/mL (≈ 0.612 µM). The same compound gave an IC50 at DNA gyrase subunit B of under 10 nM. For the same compound, the log distribution coefficient (logD) in [5] was 1.3. This compound also had a free fraction (fraction unbound) in [6] of 0.02. Further, in [7], the solubility stood at 56 µM (≈ 27.5 µg/mL). The Ratio in series [8] is on record as 3.15. The compound further returned a clearance in series [9] of 14 mL/min/kg.
As for `CO[C@H]1CN(c2nc(C(=O)NCC3(C)OCCO3)c(C(=O)O)s2)CC[C@H]1NC(=O)c1[nH]c(C)c(Cl)c1Cl`, the MIC in the series with Haemophilus influenzae was found to be 0.11 µg/mL (≈ 0.191 µM); in the series with Streptococcus pneumoniae, 0.016 µg/mL (≈ 0.0278 µM); in the series on Streptococcus pyogenes, 0.016 µg/mL (≈ 0.0278 µM); in the series on Staphylococcus aureus [1], 0.063 µg/mL (≈ 0.109 µM); in the series with Staphylococcus aureus [2], 0.084 µg/mL (≈ 0.146 µM); with Moraxella catarrhalis, 0.016 µg/mL (≈ 0.0278 µM). The MIC in the series on Escherichia coli [3] turned out to be 11 µg/mL (≈ 19.1 µM); with Escherichia coli [4] it was 0.5 µg/mL (≈ 0.867 µM). Besides, the IC50 at DNA gyrase subunit B is under 10 nM. The compound further showed a log distribution coefficient (logD) in series [5] of 1. Also, in series [6], the fraction unbound was 0.032. For the same compound, in series [7], the concentration in solution (solubility) came to 620 µM (≈ 357 µg/mL). Further, the Ratio in series [8] is reported as 2.6. Also, the clearance in [9] worked out at 34 mL/min/kg.
`CO[C@H]1CN(c2nc(C(=O)NCC3OCCO3)c(C(=O)O)s2)CC[C@H]1NC(=O)c1[nH]c(C)c(Cl)c1Cl`: the MIC was found to be 0.1 µg/mL (≈ 0.178 µM) with Haemophilus influenzae; 0.04 µg/mL (≈ 0.0711 µM) in the series with Streptococcus pneumoniae; 0.02 µg/mL (≈ 0.0356 µM) in the series with Streptococcus pyogenes; 0.063 µg/mL (≈ 0.112 µM) in the series with Staphylococcus aureus [1]; 0.1 µg/mL (≈ 0.178 µM) in the series with Staphylococcus aureus [2]; 0.013 µg/mL (≈ 0.0231 µM) in the series on Moraxella catarrhalis. The MIC is over 8 µg/mL in the series with Escherichia coli [3] and 0.79 µg/mL (≈ 1.4 µM) with Escherichia coli [4]. The IC50 against DNA gyrase subunit B was under 10 nM. This compound also yielded a logD in series [5] of 0.76. Further, the free fraction (fraction unbound) in [6] is 0.028. The compound further gave a solubility in series [7] of 940 µM (≈ 529 µg/mL). Also, the Ratio in series [8] turned out to be 3.6. Also, the clearance in series [9] amounted to 33 mL/min/kg.
For the compound `CO[C@H]1CN(c2nc(C(=O)NC3COC(C)(C)OC3)c(C(=O)O)s2)CC[C@H]1NC(=O)c1[nH]c(C)c(Cl)c1Cl`, the MIC in the series on Haemophilus influenzae was 0.16 µg/mL (≈ 0.271 µM); with Streptococcus pneumoniae, 0.016 µg/mL (≈ 0.0271 µM); with Streptococcus pyogenes, 0.016 µg/mL (≈ 0.0271 µM); in the series on Staphylococcus aureus [1], under 0.06 µg/mL; with Moraxella catarrhalis, 0.008 µg/mL (≈ 0.0135 µM); with Escherichia coli [3] it was 14 µg/mL (≈ 23.7 µM). In addition, the MIC in the series on Escherichia coli [4] was determined as 0.76 µg/mL (≈ 1.29 µM). For the same compound, the concentration for half-maximal inhibition (IC50) against DNA gyrase subunit B was under 10 nM. Also, in [5], the pH-dependent lipophilicity (logD) was 1.2. The compound also came in with a fraction unbound in series [6] of 0.036. In [7], this compound returned a solubility of over 1000 µM. Also, in series [8], the Ratio was under 1.8. Moreover, in series [9], the clearance is 38 mL/min/kg.
For the compound `CO[C@H]1CN(c2nc(-c3nc(C)no3)c(C(=O)O)s2)CC[C@H]1NC(=O)c1[nH]c(C)c(Cl)c1Cl`, the MIC with Haemophilus influenzae is 0.13 µg/mL (≈ 0.252 µM); in the series on Streptococcus pneumoniae it was under 0.06 µg/mL; in the series with Streptococcus pyogenes, under 0.06 µg/mL; in the series with Staphylococcus aureus [1] it was 0.13 µg/mL (≈ 0.252 µM); in the series with Staphylococcus aureus [2], 0.13 µg/mL (≈ 0.252 µM); in the series on Moraxella catarrhalis, under 0.06 µg/mL. The MIC in the series on Escherichia coli [3] was found to be 32 µg/mL (≈ 62.1 µM); with Escherichia coli [4] it was 0.5 µg/mL (≈ 0.97 µM). This compound also gave a concentration for half-maximal inhibition (IC50) at DNA gyrase subunit B of under 10 nM. This compound also came in with a logD in [5] of 0.07. In addition, the unbound share (fraction unbound) in series [6] amounted to 0.015. This compound returned a solubility in series [7] of 630 µM (≈ 325 µg/mL). Besides, the Ratio in series [8] came out at 8.7. Besides, in series [9], the clearance is 110 mL/min/kg.
In the case of `COCn1ccnc1-c1nc(N2CC[C@@H](NC(=O)c3[nH]c(C)c(Cl)c3Cl)[C@@H](OC)C2)sc1C(=O)O`, the MIC in the series with Haemophilus influenzae was 0.5 µg/mL (≈ 0.92 µM); in the series with Streptococcus pneumoniae, under 0.06 µg/mL; in the series with Streptococcus pyogenes, under 0.06 µg/mL; in the series on Staphylococcus aureus [1], under 0.06 µg/mL; with Moraxella catarrhalis it was under 0.06 µg/mL; in the series with Escherichia coli [3] it was 16 µg/mL (≈ 29.4 µM). The MIC with Escherichia coli [4] is 0.25 µg/mL (≈ 0.46 µM). Further, the IC50 at DNA gyrase subunit B is under 10 nM. In addition, the logD in series [5] amounted to 0.24. In series [6], the fraction unbound worked out at 0.071. Moreover, in series [7], the concentration in solution (solubility) was 170 µM (≈ 92.4 µg/mL). Further, the Ratio in series [8] is under 0.9. This compound came in with a clearance in [9] of 27 mL/min/kg.
